Measurements from ChEMBL document CHEMBL1121573, “2-(Aminomethyl)phenols, a new class of saluretic agents. 1. Effects of nuclear substitution” (J Med Chem, 1980).

test system: Rattus norvegicus; experiment: Compound administered orally at a dose of 81 mg/kg was evaluated for salidiuretic activity measured as sodium ion excretion in Rat; type: ADME, organism-based, Urine; parameters: dose 81 mg/kg, route oral; unit not given beside the values; settings: in vivo, po
Summary of the method: (§1)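 Female Charles-River rats (150–170 g), overnight on sugar diet with water ad libitum. Compound dissolved in DMF, diluted with water containing Tween 80 (final 4% DMF), given po in 5.0 mL; concurrent vehicle placebo. Three rats per metabolism cage; 0–5 h urine analysed for Na+, K+, Cl-. Values: mequiv × 100 per cage, geometric means of three cages per dose; scored 0–6 by Na+.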

Row | Structure (SMILES) | Diuretic activity
1 | C=CCc1cc(CN)c(O)c(OC)c1.Cl | 2.9
2 | Cc1cc(Cl)c(O)c(CN)c1C.Cl | 2.9
3 | Cc1c(Cl)cc(I)c(O)c1CN.Cl | 2.9
4 | CCC(C)(C)c1cc(Cl)c(O)c(CN)c1.Cl | 2.9
5 | CC(C)(C)c1ccc(O)c(CN)c1.Cl | 1.5
6 | CCSc1cc(C(C)(C)C)cc(CN)c1O.Cl | 1.5

Results, then the molecule that gave them:

Row | Diuretic activity | Structure (SMILES)
7 | 2.9 | CCOc1c(Cl)c(O)c(CN)c(OCC)c1Cl.Cl
8 | 2.4 | CCc1c(Cl)cc(CN)c(O)c1Cl.Cl

test system: Canis familiaris; experiment: Compound administered intravenously was evaluated for salidiuretic activity measured as sodium ion excretion in Dog; type: ADME, organism-based, Canis lupus familiaris, Urine; parameters: unit not given beside the values; settings: in vivo, iv
Summary of the method: (§2)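 Conditioned female mongrel dogs, postabsorptive, water-loaded (500 mL po) 1 h before sodium pentobarbital anesthesia (30 mg/kg iv). Bladder catheter; creatinine 4 g sc; phosphate–mannitol buffer pH 7.4 infused (3.0 mL/min) throughout. […] Urine Na+ measured; response scored 0–6.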

Row | Diuretic activity | Structure (SMILES)
9 | > 900 | Cc1c(Cl)cc(Cl)c(O)c1CN.Cl
10 | > 900 | Br.Cc1c(C)c(Cl)c(Cl)c(CN)c1O
11 | > 900 | Cc1c(Cl)c(C)c(CN)c(O)c1Br.Cl

test system: Canis familiaris; experiment: Compound administered intravenously at a dose of 5 mg/kg was evaluated for salidiuretic activity measured as sodium ion excretion in Dog; Value ranges from 600-799; type: ADME, organism-based, Canis lupus familiaris, Urine; parameters: dose 5 mg/kg, route intravenous; unit not given beside the values; settings: in vivo, iv; summary of the method: as §2

Row | Diuretic activity | Structure (SMILES)
12 | 600 | C=CCc1cc(CN)c(O)c(OC)c1.Cl
13 | 600 | Cc1c(Cl)cc(I)c(O)c1CN.Cl
14 | 600 | CCC(C)(C)c1cc(Cl)c(O)c(CN)c1.Cl

test system: Canis familiaris; experiment: Compound administered intravenously at a dose of 5 mg/kg was evaluated for salidiuretic activity measured as sodium ion excretion in Dog; Value ranges from 400-599; type: ADME, organism-based, Canis lupus familiaris, Urine; parameters: dose 5 mg/kg, route intravenous; settings: in vivo, iv; summary of the method: as §2

Row | Structure (SMILES) | Diuretic activity
15 | CC(C)Cc1cc(Cl)c(O)c(CN)c1.Cl | 400
16 | Cc1cc(Cl)c(O)c(CN)c1C.Cl | 400
17 | Cl.NCc1c(O)c(C(F)(F)F)cc(Cl)c1Cl | 400
18 | CCSc1cc(C(C)(C)C)cc(CN)c1O.Cl | 400

Second part, the molecule after the results:

Row | Diuretic activity | Structure (SMILES)
19 | 400 | Cl.NCc1c(O)cc(Cl)c(Cl)c1Cl
20 | 400 | CCc1c(Cl)cc(CN)c(O)c1Cl.Cl

test system: not listed separately; experiment: Compound administered orally at a dose of 5 mg/kg was evaluated for salidiuretic activity measured as sodium ion excretion in Rat; type: organism-based; parameters: dose 5 mg/kg; settings: Urine; summary of the method: as §1

Row | Structure (SMILES) | Diuretic activity
21 | C=CCc1cc(CN)c(O)c(OC)c1.Cl | 0.5
22 | CC(C)Cc1cc(Cl)c(O)c(CN)c1.Cl | 0.5
23 | Cc1cc(Cl)c(O)c(CN)c1C.Cl | 0.5
24 | Cc1c(Cl)cc(I)c(O)c1CN.Cl | 0.5
25 | Cl.NCc1c(O)c(C(F)(F)F)cc(Cl)c1Cl | 1.4
26 | CCC(C)(C)c1cc(Cl)c(O)c(CN)c1.Cl | 0.5
27 | CCOc1c(Cl)c(O)c(CN)c(OCC)c1Cl.Cl | 0.5
28 | Cl.NCc1c(O)cc(Cl)c(Cl)c1Cl | 1.4
29 | CC(C)(C)c1ccc(O)c(CN)c1.Cl | 0.3
30 | CCSc1cc(C(C)(C)C)cc(CN)c1O.Cl | 0.3
31 | CCc1c(Cl)cc(CN)c(O)c1Cl.Cl | 0.4

test system: not listed separately; experiment: Evaluated for salidiuretic activity measured as sodium ion excretion in Rat, administered orally at a dose of 16.5 mg/kg; type: organism-based; parameters: dose 16.5 mg/kg; settings: Urine; summary of the method: as §1

Row | Structure (SMILES) | Diuretic activity
32 | C=CCc1cc(CN)c(O)c(OC)c1.Cl | 1.4
33 | CC(C)Cc1cc(Cl)c(O)c(CN)c1.Cl | 1.4
34 | Cc1cc(Cl)c(O)c(CN)c1C.Cl | 1.4
35 | Cc1c(Cl)cc(I)c(O)c1CN.Cl | 1.4
36 | Cl.NCc1c(O)c(C(F)(F)F)cc(Cl)c1Cl | 2.7
37 | CCC(C)(C)c1cc(Cl)c(O)c(CN)c1.Cl | 1.4
38 | CCOc1c(Cl)c(O)c(CN)c(OCC)c1Cl.Cl | 1.4
39 | Cl.NCc1c(O)cc(Cl)c(Cl)c1Cl | 2.7
40 | CC(C)(C)c1ccc(O)c(CN)c1.Cl | 0.5
41 | CCSc1cc(C(C)(C)C)cc(CN)c1O.Cl | 0.5
42 | CCc1c(Cl)cc(CN)c(O)c1Cl.Cl | 0.6

test system: Canis familiaris; experiment: Compound administered intravenously at a dose of 5 mg/kg was evaluated for salidiuretic activity measured as sodium ion excretion in Dog; Value ranges from 0-99; type: ADME, organism-based, Canis lupus familiaris, Urine; parameters: dose 5 mg/kg, route intravenous; settings: in vivo, iv; summary of the method: as §2

Row | Diuretic activity | Structure (SMILES)
43 | 0 | CCOc1c(Cl)c(O)c(CN)c(OCC)c1Cl.Cl
44 | 0 | CC(C)(C)c1ccc(O)c(CN)c1.Cl

test system: Rattus norvegicus; experiment: Evaluated for salidiuretic activity measured as sodium ion excretion in Rat, administered orally at a dose of 50 mg/kg; type: functional, Urine; parameters: unit not given beside the values; settings: route oral; summary of the method: as §1

Row | Structure (SMILES) | Diuretic activity
45 | C=CCc1cc(CN)c(O)c(OC)c1.Cl | 2.4
46 | CC(C)Cc1cc(Cl)c(O)c(CN)c1.Cl | 2.4
47 | Cc1cc(Cl)c(O)c(CN)c1C.Cl | 2.4
48 | Cc1c(Cl)cc(I)c(O)c1CN.Cl | 2.4
49 | Cl.NCc1c(O)c(C(F)(F)F)cc(Cl)c1Cl | 3.3
50 | CCC(C)(C)c1cc(Cl)c(O)c(CN)c1.Cl | 2.4
51 | CCOc1c(Cl)c(O)c(CN)c(OCC)c1Cl.Cl | 2.4
52 | Cl.NCc1c(O)cc(Cl)c(Cl)c1Cl | 3.3
53 | CC(C)(C)c1ccc(O)c(CN)c1.Cl | 1.2
54 | CCSc1cc(C(C)(C)C)cc(CN)c1O.Cl | 1.2
55 | CCc1c(Cl)cc(CN)c(O)c1Cl.Cl | 1.8

test system: Canis familiaris; experiment: Compound administered intravenously was evaluated for salidiuretic activity measured as sodium ion excretion in Dog; Value ranges from 400-599; type: ADME, organism-based, Canis lupus familiaris, Urine; settings: in vivo, iv; summary of the method: as §2

Row | Diuretic activity | Structure (SMILES)
56 | 400 | Cc1cc(Cl)c(O)c(CN)c1Cl.Cl
57 | 400 | CC1(c2cc(I)c(O)c(CN)c2)CCCC1.Cl
58 | 400 | Cl.NCc1cc(C2CCCCC2)cc(Cl)c1O
